In brackets after ≈: the same amount, converted by molar mass. Bridge positions count the residues as written; N and C are the ends. Square brackets hold non-standard residues; d marks the D form. Peptide text beside a SMILES is read from it. * marks the point of attachment. Heptanoyl(6-Me) = CC(C)CCCCC(=O)*; Dab = NCC[C@H](N)C(=O)O
Experiments:
Escherichia coli [1] = experiment: Antibacterial activity against Escherichia coli ATCC 25922 after 18 hrs by agar dilution method; assay type: functional; settings: ATCC 25922, 18 h
Outline: (§1)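 Serial two-fold agar dilution per CLSI; bacteria cultured in Mueller-Hinton broth, inoculum about 10^4 cfu/spot; final concentrations 0.03-128 µg/mL; plates incubated 35 °C for 18 h. MIC = lowest concentration preventing visible growth; representative of at least two independent experiments, a third run when the two disagreed.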

Escherichia coli [2] = experiment: Antibacterial activity against extended-spectrum beta-lactamase producing Escherichia coli isolate 14-11 after 18 hrs by agar dilution method; assay type: functional; settings: isolate 14-11, 18 h; outline: as §1
Klebsiella pneumoniae [3] = experiment: Antibacterial activity against extended-spectrum beta-lactamase producing Klebsiella pneumoniae 700603 after 18 hrs by agar dilution method; assay type: functional; settings: Klebsiella pneumoniae, 700603, 18 h; outline: as §1
Klebsiella pneumoniae [4] = experiment: Antibacterial activity against NDM-1 producing Klebsiella pneumoniae ATCC BAA-2146 after 18 hrs by agar dilution method; assay type: functional; settings: ATCC BAA-2146, 18 h; outline: as §1
Pseudomonas aeruginosa = experiment: Antibacterial activity against Pseudomonas aeruginosa ATCC 27853 after 18 hrs by agar dilution method; assay type: functional; settings: ATCC 27853, 18 h; outline: as §1
Acinetobacter baumannii = experiment: Antibacterial activity against Acinetobacter baumannii ATCC 19606 after 18 hrs by agar dilution method; assay type: functional; settings: ATCC 19606 = CIP 70.34 = JCM 6841, 18 h; outline: as §1
[5] = (§2) Cytotoxicity against African green monkey Vero cells after 72 hrs by MTT assay; assay type: cell-based; settings: chlorocebus sabaeus, Vero cells
Outline: (§3)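 Vero cells seeded at 2x10^3 cells/well, incubated 24 h at 37 °C, 5% CO2, then exposed to compound 72 h; MTT added for 2 h, medium removed, formazan dissolved in DMSO, absorbance read at 570 nm. Viability relative to untreated cells (100%); CC50 as mean ± SD of three independent experiments, each in triplicate.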

[6] = Acute toxicity in iv dosed ICR mouse assessed as survival measured daily for 7 days; assay type: organism-based; settings: in vivo
Outline: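 ICR mice, 18 to 22 g, 4 weeks old, 10 per group (5 male, 5 female). Four to five intravenous dose groups per compound. Survival recorded daily for 7 days. LD50 (dose per kg body weight lethal to 50%) calculated by the Bliss method. LD50 values compared by one-way ANOVA.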

Mus musculus [7] = experiment: Nephrotoxicity in ICR mouse assessed as tubular dilation at 2.5 mg/kg, iv bid for 7 days measured after 2 hrs post last dose by hematoxylin and eosin staining based assay; assay type: toxicity, organism-based; settings: in vivo
Outline: (§4)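 ICR mice, 18-22 g, 4 weeks old, n=8 per group (4 male, 4 female); component in saline (0.25 mg/mL, kept at 4 °C) given iv at 2.5 mg/kg twice daily, 8 h apart, for 7 days. Kidneys taken 2 h after last dose, formalin-fixed, paraffin-embedded, sectioned, H&E stained and examined by light microscopy; saline controls included.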

Mus musculus [8] = experiment: Nephrotoxicity in ICR mouse assessed as induction of prominent nuclei at 2.5 mg/kg, iv bid for 7 days measured after 2 hrs post last dose by hematoxylin and eosin staining based assay; assay type: toxicity, organism-based; settings: in vivo; outline: as §4
Mus musculus [9] = experiment: Nephrotoxicity in ICR mouse assessed as pale tubular casts at 2.5 mg/kg, iv bid for 7 days measured after 2 hrs post last dose by hematoxylin and eosin staining based assay; assay type: toxicity, organism-based; settings: in vivo; outline: as §4
Vero = experiment: as §2; assay type: cell-based; settings: chlorocebus sabaeus, vero, 72 h; outline: as §3

| Molecule | MIC (Escherichia coli [1]) [µg/mL] | MIC (Escherichia coli [2]) [µg/mL] | MIC (Klebsiella pneumoniae [3]) [µg/mL] | MIC (Klebsiella pneumoniae [4]) [µg/mL] | MIC (Pseudomonas aeruginosa) [µg/mL] | MIC (Acinetobacter baumannii) [µg/mL] | CC50 at 72 h [5] [µg/mL] | LD50 at 168 h [6] [mg/kg] | Activity (Mus musculus [7]) | Activity (Mus musculus [8]) | Activity (Mus musculus [9]) | CC50 (Vero) [µg/mL] |
| --- | --- | --- | --- | --- | --- | --- | --- | --- | --- | --- | --- | --- |
| CC(C)CCCCC(=O)N[C@@H](CCN)C(=O)N[C@H](C(=O)N[C@H](CO)C(=O)N[C@H]1CCNC(=O)[C@H]([C@@H](C)O)NC(=O)[C@H](CCN)NC(=O)[C@H](CCN)NC(=O)[C@H]([C@@H](C)O)NC(=O)[C@@H](Cc2ccccc2)NC(=O)[C@H](CCN)NC1=O)[C@@H](C)O ({Heptanoyl(6-Me)}-[Dab]T[dS][Dab][Dab][dF]T[Dab][Dab]T; lactam 4-C) | 0.25 (≈ 0.215 µM) | 0.25 (≈ 0.215 µM) | 0.5 (≈ 0.429 µM) | 0.5 (≈ 0.429 µM) | 2 (≈ 1.72 µM) | 0.25 (≈ 0.215 µM) | > 500 | 17 | Non-Toxic | Non-Toxic | Non-Toxic |  |
| CC(C)CCCCC(=O)N[C@@H](CCN)C(=O)N[C@H](C(=O)N[C@H](CO)C(=O)N[C@H]1CCNC(=O)[C@H]([C@@H](C)O)NC(=O)[C@H](CCN)NC(=O)[C@H](CCN)NC(=O)[C@H]([C@@H](C)O)NC(=O)[C@@H](CC(C)C)NC(=O)[C@H](CCN)NC1=O)[C@@H](C)O ({Heptanoyl(6-Me)}-[Dab]T[dS][Dab][Dab][dL]T[Dab][Dab]T; lactam 4-C) | 0.25 (≈ 0.221 µM) | 0.12 (≈ 0.106 µM) | 0.5 (≈ 0.442 µM) | 0.5 (≈ 0.442 µM) | 4 (≈ 3.54 µM) | 0.12 (≈ 0.106 µM) | 318 (≈ 281 µM) | 20.5 | Toxic | Toxic | Toxic |  |
| CC(C)CCCCC(=O)N[C@@H](CCN)C(=O)N[C@H](C(=O)N[C@@H](CCN)C(=O)N[C@H]1CCNC(=O)[C@H]([C@@H](C)O)NC(=O)[C@H](CCN)NC(=O)[C@H](CCN)NC(=O)[C@H]([C@@H](C)O)NC(=O)[C@@H](CC(C)C)NC(=O)[C@H](CCN)NC1=O)[C@@H](C)O | 0.5 (≈ 0.437 µM) | 0.25 (≈ 0.219 µM) | 0.5 (≈ 0.437 µM) | 0.5 (≈ 0.437 µM) | 0.5 (≈ 0.437 µM) | 1 (≈ 0.875 µM) | 276 (≈ 241 µM) | 13 | Non-Toxic | Non-Toxic | Non-Toxic |  |
| COLISTIN |  |  |  |  |  |  |  |  |  |  |  | 95 |

Reference: ChEMBL document CHEMBL4118103, “Synthesis and Bioactivity Investigation of the Individual Components of Cyclic Lipopeptide Antibiotics” (J Med Chem, 2018)
